Published values collected from several papers.
Lines come from different studies, so protocols differ. Converted amounts (≈) assume the structure as drawn.
Organism: Escherichia coli

| SMILES | test | test system | conditions | quantity | result |
| --- | --- | --- | --- | --- | --- |
| O=S(=O)(Oc1cccc2cccnc12)c1ccccc1 | microbial growth, broth dilution | ATCC25922 | – | IC50 | 277 µg/mL |
| COc1ccc(-c2nc3ccccc3n2Cc2ccccc2)cc1OC | microbial growth, broth dilution | ATCC25922 | – | MIC | 64 µg/mL (≈ 186 µM) |
| COc1ccc(-n2cc(COc3cc(C(C)C)ccc3C)nn2)cc1 | microbial growth, broth dilution | ATCC25922 | – | IC50 | 320 µg/mL |
| N=C(N)c1cccc(OCc2cccc(COc3cccc(C(=N)N)c3)c2)c1 | microbial growth | BW25113 | – | MIC | > 200 µg/mL |
| Cc1ccc(-n2cc(COC3=CC(=O)c4ccccc4C3=O)nn2)cc1 | microbial growth, broth dilution | ATCC25922 | – | IC50 | 224 µg/mL |
| O=C(N[C@H](CO)[C@H](O)c1ccc([N+](=O)[O-])cc1)C(Cl)Cl | microbial growth | ATCC25922 | – | MIC90 | 0.98 µg/mL (≈ 3.03 µM) |
| N=C(N)c1ccc(OCCS(=O)(=O)CCOc2ccc(C(=N)N)cc2)cc1 | microbial growth, broth dilution | BW25113 | – | MIC | > 200 µg/mL |
| CC1(C)SC2C(NC(=O)C(NC(=O)C3=C(O)C(Cc4ccccc4)NC3=O)c3ccccc3)C(=O)N2C1C(=O)O (stereo not drawn) | microbial growth, well diffusion | BW25113 | 200 µM | inhibition zone | 12 mm |
| CC(C)Oc1c(NC(=O)c2ccc(NC(=O)[C@H](CC(N)=O)NC(=O)c3ccc(NC(=O)C(C)Oc4ccc(C#N)cc4)cc3)cc2)ccc(C(=O)Nc2ccc(C(=O)O)cc2)c1O (stereo partly drawn) | microbial growth | DSM1116 | – | MIC | 0.06 µg/mL (≈ 0.0701 µM) |
| CCCCCCCCCCCC(=O)Oc1c(C)c(O)c(C(=O)/C=C/c2ccccc2)c(OC)c1C | microbial killing, broth dilution | ATCC25922 | – | MBC | > 5000 µg/mL |
| O=[N+]([O-])c1ccc(-c2nc3ccccc3n2Cc2ccccc2)cc1 | microbial growth, broth dilution | ATCC25922 | – | MIC | 64 µg/mL (≈ 194 µM) |
| O=C(O)c1cn(C2CC2)c2cc(N3CCNCC3)c(F)cc2c1=O | microbial growth | SG458 | 1000 µg/mL | inhibition zone | 28.5 mm |
| COc1c(N2C[C@@H]3CCCN[C@@H]3C2)c(F)cc2c(=O)c(C(=O)O)cn(C3CC3)c12 | microbial growth | ATCC25922 | – | MIC90 | 0.06 µg/mL (≈ 0.149 µM) |
| C[C@H]1COc2c(N3CCN(C)CC3)c(F)cc3c(=O)c(C(=O)O)cn1c23 | microbial growth | ATCC25922 | – | MIC | 0.04 µg/mL (≈ 0.111 µM) |
| Oc1ccc(-c2cc(Cl)sc2Cl)cc1O | microbial growth | AS19 | 10 h | IC50 | 6.1 µM |
| CCOC(=O)c1c(N)csc1-c1cn(-c2ccccc2)nc1-c1ccc(C)cc1 | microbial killing, broth dilution | – | – | MBC | 0.125 µg/mL (≈ 0.31 µM) |
| O=C(Sc1cccccc1=O)c1ccccc1C(F)(F)F | microbial growth, broth dilution | ATCC35218 | – | MIC80 | 19.8 µM (≈ 6.14 µg/mL) |
| O=S(=O)(Oc1cccc2cccnc12)c1cccs1 | microbial growth, broth dilution | ATCC25922 | – | IC50 | 165 µg/mL |
| CC1(C)S[C@@H]2[C@H](NC(=O)[C@H](N)c3ccccc3)C(=O)N2[C@H]1C(=O)O | microbial growth, disc diffusion | – | 50 µg/disc | inhibition zone | 21 mm |
| CC(C)Oc1c(NC(=O)c2ccc(NC(=O)[C@H](CC(N)=O)NC(=O)c3ccc(NC(=O)c4ccc(C#N)cc4)cc3)cc2)ccc(C(=O)N[C@@H]2CONC2=O)c1O | microbial growth | DSM1116 | – | MIC | > 64 µg/mL |
| COc1c(C)c(OS(=O)(=O)c2ccc3ccccc3c2)c(C)c(OS(=O)(=O)c2ccc3ccccc3c2)c1C(=O)/C=C/c1ccccc1 | microbial growth, well diffusion | ATCC25922 | 5 µg/mL | inhibition zone | 12 mm |

| SMILES | test | test system | conditions | quantity | result |
| --- | --- | --- | --- | --- | --- |
| COc1cc(C=CC(=O)CC(c2ccc([N+](=O)[O-])cc2)n2ccnc2)ccc1O (stereo not drawn) | microbial growth, disc diffusion | ATCC25922 | 250 µg/mL | inhibition zone | 7.67 mm |
| CCCCCCCCCCCCCC(O)CC(O)CO (stereo not drawn) | microbial growth, broth dilution | ATCC35218 | – | IC50 | > 200 µg/mL |
| O=C(O)c1cn(C2CC2)c2cc(N3CCNCC3)c(F)cc2c1=O | microbial growth, disc diffusion | – | 100 µg/mL, 24 h | inhibition zone | 17 mm |
| O=[N+]([O-])c1ccc(-c2nc3ccccc3[nH]2)cc1 | microbial growth, broth dilution | ATCC25922 | – | MIC | 128 µg/mL (≈ 535 µM) |
| CC1(C)SC2C(NC(=O)C(NC(=O)C3=C(O)C4(CC4)NC3=O)c3ccccc3)C(=O)N2C1C(=O)O (stereo not drawn) | microbial growth, well diffusion | BW25113 | 200 µM | inhibition zone | 10 mm |
| O=c1cccccc1SSc1cccccc1=O | microbial growth, broth dilution | ATCC35218 | – | MIC80 | 19.8 µM (≈ 5.43 µg/mL) |
| CC(C)CC1NC(=O)C(C(=O)NC(C(=O)NC2C(=O)N3C2SC(C)(C)C3C(=O)O)c2ccccc2)=C1O (stereo not drawn) | microbial growth, well diffusion | BW25113 | 200 µM | inhibition zone | 9 mm |
| COc1cc(C=Cc2cc(-c3ccc(N(C)C)cc3)nc(O)n2)ccc1O | microbial growth, disc diffusion | ATCC25922 | 500 µg/mL | inhibition zone | 11 mm |
| COc1c(C)c(OC(C)=O)c(C)c(O)c1C(=O)/C=C/c1ccccc1 | microbial killing, broth dilution | ATCC25922 | – | MBC | > 5000 µg/mL |
| CC(C)c1cccc(=O)c(O)c1 | microbial growth, broth dilution | ATCC35218 | – | MIC80 | 44.4 µM (≈ 7.29 µg/mL) |
| COc1c(C)c(OS(=O)(=O)c2ccc3ccccc3c2)c(C)c(O)c1C(=O)/C=C/c1ccccc1 | microbial killing, broth dilution | ATCC25922 | – | MBC | > 5000 µg/mL |
| O=C(O)c1cn(C2CC2)c2cc(N3CCNCC3)c(F)cc2c1=O | microbial growth, broth dilution | ATCC25922 | – | IC50 | 0.125 µg/mL |
| COc1cc(C=CC(=O)CC(c2ccc(N(C)C)cc2)n2ccnc2)ccc1O (stereo not drawn) | microbial growth, disc diffusion | ATCC25922 | 500 µg/mL | inhibition zone | 8.67 mm |
| O=C1C=C(O)C(=O)c2ccccc21 | microbial growth, broth dilution | ATCC25922 | – | IC50 | 179 µg/mL |
| N=C(N)c1ccccc1OCc1ccc(COc2ccccc2C(=N)N)cc1 | microbial growth | BW25113 | – | MIC | > 200 µg/mL |
| Cc1ccc(C(C)C)cc1OCc1cn(-c2ccc(Cl)cc2)nn1 | microbial growth, broth dilution | ATCC25922 | – | IC50 | 655 µg/mL |
| N=C(N)c1ccc(OCc2ccc3ccc(COc4ccc(C(=N)N)cc4)cc3c2)cc1 | microbial growth | BW25113 | – | MIC | ≥ 200 µg/mL |
| C=CCn1c(-c2ccc(Cl)cc2)nc2ccccc21 | microbial growth, broth dilution | ATCC25922 | – | MIC | 64 µg/mL (≈ 238 µM) |
| O=C(N/N=C/c1ccc([N+](=O)[O-])o1)c1ccc(O)cc1 | microbial growth | ATCC25922 | – | MIC90 | 0.49 µg/mL (≈ 1.78 µM) |
| COc1ccc(-c2nc3ccc(C)cc3[nH]2)cc1OC | microbial growth, broth dilution | ATCC25922 | – | MIC | 64 µg/mL (≈ 239 µM) |
| CCCCS(=O)(=O)Oc1cccc2cccnc12 | microbial growth, broth dilution | ATCC25922 | – | IC50 | 194 µg/mL |
